TAAR1 ag: human TAAR1 agonism; Q96RJ0; CHO RD-HGA16 TAAR1, Fluo-8 calcium fluorescence; vehicle wells 0%, saturating PEA agonist 100%; activation, % at 3 µM; hit rate 0.99% among 360,000; AID 624467;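 active means activation above the mean activation of all test compounds in the run plus 3 SD, cut at about 38% in these data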
Target sequence (Q96RJ0 whole entry, looked up): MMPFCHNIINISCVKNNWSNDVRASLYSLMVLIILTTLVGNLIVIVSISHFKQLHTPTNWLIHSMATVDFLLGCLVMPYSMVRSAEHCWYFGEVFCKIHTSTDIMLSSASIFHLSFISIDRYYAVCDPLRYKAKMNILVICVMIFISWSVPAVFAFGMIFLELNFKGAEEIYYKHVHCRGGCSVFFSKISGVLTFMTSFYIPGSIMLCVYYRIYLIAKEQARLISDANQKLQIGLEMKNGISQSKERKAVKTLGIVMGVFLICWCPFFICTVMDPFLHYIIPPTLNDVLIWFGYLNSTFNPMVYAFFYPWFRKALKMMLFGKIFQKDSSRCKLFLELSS
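Test system: RD-HGA16 (CHO) cells co-expressing Gα16 and hTAAR1 | Doses: Single dose, 3 µM | Schedule: 17-24 h seeding, 75 min 37 °C dye, 30 min RT | Evaluation: % activation from peak over basal fluorescence ratio, DMSO-to-PEA scaled | Technique: Kinetic Fluo-8 calcium fluorescence | Benchmarks: Low control DMSO, high control PEA (EC100)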
OXTR potentiator: human OXTR potentiation; P30559; CHO-OTR cells, Fluo-8 calcium fluorescence, potentiator mode; 0% = oxytocin EC15, 100% = EC100; activation, % at 3 µM; hit rate 0.061% among 320,000;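 active means activation above that plate's cutoff, the mean activation of tested compounds plus 3 SD, cut at about 6.6% in these data, passing the limit was not always enough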;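 further: 100% uses oxytocin at 75 nM as the full agonist control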
Target sequence (P30559 whole entry, looked up): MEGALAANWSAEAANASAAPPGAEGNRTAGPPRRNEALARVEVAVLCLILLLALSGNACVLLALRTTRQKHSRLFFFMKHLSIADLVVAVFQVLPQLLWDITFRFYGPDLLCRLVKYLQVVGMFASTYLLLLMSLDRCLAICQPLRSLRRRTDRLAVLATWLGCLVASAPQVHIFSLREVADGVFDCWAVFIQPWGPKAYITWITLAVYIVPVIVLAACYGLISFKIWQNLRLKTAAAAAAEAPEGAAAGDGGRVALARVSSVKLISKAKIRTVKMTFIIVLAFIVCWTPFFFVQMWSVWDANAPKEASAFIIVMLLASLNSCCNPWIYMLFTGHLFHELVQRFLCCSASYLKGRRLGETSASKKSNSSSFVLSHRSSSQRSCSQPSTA
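Dosing: Single dose, 3.0 µM nominal final compound concentration | Material: Human OTR in CHO cells | Technique: Kinetic Fluo-8 calcium fluorescence | Benchmarks: EC15 oxytocin alone as 0%, 75 nM oxytocin as 100% | Probe or stimulus: Oxytocin at about EC15, sub-maximal agonist stimulus | Incubation: Compound 6 min at room temperature before oxytocin, 100 s read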
OXTR ag: agonists of human oxytocin receptor. CHO-OTR cells, Fluo-8 calcium fluorescence; normalized: DMSO 0%, oxytocin 100%. activation, % at 3 µM. hit rate 0.32% among 320,000;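 active means activation above the mean of all tested compounds plus 3 SD, cutoff set per screening run, cut at about 20% in these data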;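 further: peak over basal fluorescence ratio from a 100 s FLIPR kinetic read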
TAAR1 antagonist: human TAAR1 antagonism | AID 624466 | inhibition, % at 3 µM | Q96RJ0 | CHO RD-HGA16 TAAR1, Fluo-8 calcium fluorescence, antagonist | hit rate 1.5% among 360,000;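 active means inhibition above a per-plate cutoff, the mean inhibition of test compounds on that plate plus 3 SD, cut at about 49% in these data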;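 further: 0% = DMSO plus EC80 beta-PEA response and 100% = DMSO alone without agonist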
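Test system: CHO RD-HGA16 cells bearing hTAAR1 | Reagent: β-PEA, EC80 | Compound dosing: 3 µM, single point | Schedule: Dye loading 75 min at 37 °C, then 30 min room temperature | Signal: Calcium fluorescence with Fluo-8 | Evaluation: Percent inhibition of PEA-evoked calcium signal, max/basal emission ratio | Control set: DMSO-only wells and EC80 β-PEA-stimulated wells | Repeats: Singlicate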
V1aR counter: V1a receptor agonism, counter-screen for OXTR agonists | P37288 | CHO-V1R cells, Fluo-8 calcium fluorescence, agonist mode; 0% DMSO, 100% 3 nM vasopressin | activation, % at 3 µM | hit rate 0.25% among 320,000 | AID 2797;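 active means activation above the mean activation of all tested compounds plus 3 SD, per screening run, cut at about 20% in these data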;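 further: signal is peak over basal fluorescence ratio across a 100 second FLIPR read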
TAAR1 ag confirm: confirmation of human TAAR1 agonists; shares compounds with TAAR1 ag; CHO RD-HGA16 TAAR1, Fluo-8 calcium fluorescence; scaled: DMSO 0%, maximal phenethylamine 100%; activation, % at 3 µM; hit rate 82% among 2,400; AID 651783;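 active means activation above a cutoff set at the run's mean compound activation plus 3 SD, cut at about 39% in these data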
Ga16 ag counter: nonselective agonism, TAAR1 counter-screen | shares compounds with TAAR1 ag | CHO-Ga16 parental, Fluo-8 calcium fluorescence; normalized to maximal ATP response, DMSO zero | activation, % at 3 µM | hit rate 50% among 2,400 | AID 651787;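 active means activation above the run cutoff, the mean activation over all tested wells plus 3 SD, cut at about 12% in these data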;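 further: 0% = DMSO wells and 100% = maximal ATP response on the peak over basal ratio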
TAAR1 desensitize: TAAR1 response desensitization, agonist counter-screen | shares compounds with TAAR1 ag | CHO RD-HGA16 hTAAR1, Fluo-8 calcium, beta-PEA response inhibition | inhibition, % at 3 µM | AID 651951 | hit rate 46% among 2,400;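 active means inhibition above the run cutoff, the mean inhibition of all test compounds plus 3 SD, cut at about 49% in these data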;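 further: beta-PEA stimulus applied at its EC80; loss of beta-PEA calcium signal after compound pretreatment read as receptor desensitization; 0% = DMSO with beta-PEA at EC80 and 100% = DMSO alone without agonist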
Ga16 nonsel ant: nonselective Ga16 antagonist in TAAR1 agonist counter-screen; inhibition, % at 3 µM; shares compounds with TAAR1 ag; AID 651952; hit rate 39% among 2,400; CHO-Ga16 ATP-induced calcium, Fluo-8 fluorescence;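 active means inhibition above the plate's mean compound inhibition plus 3 SD, computed per plate, cut at about 22% in these data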;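 further: 0% = EC80 ATP with DMSO and 100% = DMSO wells without ATP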
Starred values were filed as active, the others as inactive; nt = not tested or not shown. Compounds with a hit are over-represented: about 2.3% of the library has one in this group of screens.

SMILES	TAAR1 ag	OXTR potentiator	OXTR ag	TAAR1 antagonist	V1aR counter	TAAR1 ag confirm	Ga16 ag counter	TAAR1 desensitize	Ga16 nonsel ant
Cc1cc(NC(=O)CN(C)S(=O)(=O)c2cnc[nH]2)ccc1Br	7.7	-9.9	-1.0	3.0	0.1	nt	nt	nt	nt
COC(=O)C1=C(C)N(Cc2cccc(C(F)(F)F)c2)C(=NCc2cc(OC)c(OC)c(OC)c2)NC1c1ccc(F)cc1 (stereo not given)	59.8*	nt	nt	51.9*	nt	23.2	15.9*	17.0	29.6*
O=C1OC(N2CCN(C(=O)c3ccco3)CC2)c2ccccc21 (stereo not given)	51.6*	-3.6	0.1	10.9	0.4	65.5*	0.4	16.6	8.2
COc1cccc(CN2CCN(Cc3cc4ccccc4[nH]3)CC2CCO)c1 (stereo not given)	62.6*	-7.5	10.2	69.3*	17.7	70.2*	49.4*	80.6*	56.3*
COc1ccc(Cc2nnc(NC(=O)CSc3ccc(Cl)cc3)s2)cc1OC	86.6*	nt	nt	35.5	nt	75.0*	41.9*	36.4	20.4
COc1ccccc1CC(=O)Nc1ccc(-c2nnc(-c3ccco3)o2)cc1	12.8	-5.6	-1.9	45.8	-0.1	nt	nt	nt	nt
COc1cc(/C=N/NC(=O)c2cc(-c3ccccc3)nc3ccccc23)ccc1O	11.4	-14.4	-0.5	35.5	2.6	nt	nt	nt	nt
CCOc1ccccc1/C=N/NC(=O)c1nnn(-c2nonc2N)c1CN1CCCC1	-0.3	-2.4	-1.2	-28.5	-0.8	nt	nt	nt	nt
O=C(N/N=C/c1cc([N+](=O)[O-])cc(Br)c1O)C12CC3CCC(CC(C3)C1)C2	50.0*	-6.7	2.1	9.9	1.2	65.8*	54.1*	22.7	14.2
COc1ccc(Nc2nc(N)nc(CN3CCc4ccccc4C3)n2)cc1	44.2*	-0.6	-1.3	-7.6	0.1	88.1*	3.7	27.1	1.8
CCC(CC)NC(=O)CON=C1c2ccccc2-c2ccccc21	43.2*	-3.4	-1.6	21.4	-1.2	14.2	10.4	20.0	8.2
C=CCn1c(SCC(=O)NCCc2ccccc2)nnc1C(C)NC(=O)c1cccs1 (stereo not given)	49.1*	0.1	-0.8	-9.2	-0.4	65.7*	0.8	16.3	10.7
CCN1CCN(C(=O)/C=C/c2ccc(C(C)C)cc2)CC1	0.5	-9.7	0.3	-36.5	-1.0	nt	nt	nt	nt
CCCOc1ccc(OCCOCCN2CCc3ccccc3C2)cc1	101.6*	-3.1	2.4	42.5	0.7	76.9*	1.2	64.2*	1.6
O=c1[nH]oc2cc(Cl)ccc12	1.9	-9.4	0.3	-30.2	-0.1	nt	nt	nt	nt
COc1ccc(CCC(=O)Nc2ccc3c(c2)OCO3)cc1	1.6	-18.6	0.9	-8.8	1.4	nt	nt	nt	nt
O=C(NCCc1ccccc1F)[C@@H]1CSC2c3ccccc3C(=O)N21 (stereo not given in full)	59.6*	1.8	-0.2	22.1	1.1	65.1*	2.6	38.3	9.2
CCCNC(=O)C(Sc1ccccc1)c1ccccc1 (stereo not given)	-1.5	-3.8	-2.2	-11.0	0.7	nt	nt	nt	nt
N#Cc1ccc(OCCCN2CCC(C(O)(C3=CCCC3)c3ccccc3)CC2)cc1 (stereo not given)	18.9	nt	nt	3.3	nt	nt	nt	nt	nt
CC(=O)Oc1c(S(=O)(=O)c2ccc(C)cc2)c(C)nn1C(C)(C)C	4.6	-8.5	-1.7	-1.3	-0.8	nt	nt	nt	nt
O=C(Nc1ccncc1)Nc1ccc(F)cc1F	46.6*	-6.5	0.9	-12.9	-0.3	71.2*	1.3	15.6	-2.8
CC1CCCCN1CC(=O)Nc1ccc(N2CCCCCC2)cc1 (stereo not given)	13.0	-6.2	0.4	-24.8	0.5	nt	nt	nt	nt
COc1cccc(CN2CCNC(=O)C2CC(=O)NCc2cn3ccccc3n2)c1OC (stereo not given)	2.8	1.0	2.1	-5.1	0.4	nt	nt	nt	nt
Cc1sc(NC(=O)C2CCCCC2C(=O)O)c(C(N)=O)c1-c1ccc(C(C)(C)C)cc1 (stereo not given)	66.5*	-5.2	0.0	45.5	-0.1	43.4*	19.9*	40.5	12.9
CCOc1ccccc1NC(=O)CCc1nnc2ccc(N3CCC(C)CC3)nn12	-0.6	-3.2	-2.3	4.0	-1.2	nt	nt	nt	nt
SMILES	TAAR1 ag	OXTR potentiator	OXTR ag	TAAR1 antagonist	V1aR counter	TAAR1 ag confirm	Ga16 ag counter	TAAR1 desensitize	Ga16 nonsel ant
CC(=O)c1ccc(NC(=S)NC(NC(=O)c2ccco2)C(Cl)(Cl)Cl)cc1 (stereo not given)	96.3*	-23.6	61.2*	43.4	37.7*	105.9*	28.6*	80.0*	21.2
CN1CCN(C(c2ccc(C(F)(F)F)cc2)c2cc(Cl)c3cccnc3c2O)CC1 (stereo not given)	118.6*	-3.9	-0.6	5.2	1.0	128.5*	105.8*	81.0*	44.0*
Cc1cc(C)nc(Nc2nc(C(N)Cc3ccc(F)cc3)cs2)n1 (stereo not given)	27.8	nt	nt	1.9	nt	nt	nt	nt	nt
COc1ccc(C(=O)NCC(=O)OCC(=O)c2c[nH]c3ccccc23)cc1	32.5	nt	nt	2.9	nt	nt	nt	nt	nt
COc1ccc(NC(=O)c2cc(-c3cc(C)c(C)cc3O)n[nH]2)c(OC)c1	3.1	-20.6	-0.9	-12.5	2.2	nt	nt	nt	nt
O=C(O)c1cccc(NC(=S)NC(=O)c2ccc3ccccc3c2)c1	72.8*	-6.5	7.6	6.9	10.1	32.7	30.8*	15.0	9.6
c1ccc(C2OCC3(CO2)COC(c2ccccc2)OC3)cc1 (stereo not given)	59.1*	-10.1	-0.8	1.0	1.3	3.0	4.0	3.5	2.2
Cc1nnc(NC(=O)c2sc3nc(-c4cccs4)cc(C(F)(F)F)c3c2N)s1	77.5*	-13.2	98.3*	89.1*	43.6*	62.2*	76.9*	80.4*	80.0*
CC(=NCCc1ccccc1)C1=C(O)COC1=O	82.8*	-6.5	0.3	30.8	1.2	77.8*	2.5	46.3	9.6
CCN(CC)c1ccc(NC(=O)COC(=O)CSc2ccc(Br)cc2C)cc1	0.7	-9.6	-1.8	-6.7	-0.4	nt	nt	nt	nt
COc1ccc(C(=O)CC(=O)C(=O)Nc2cccc([N+](=O)[O-])c2C)cc1	70.8*	-10.5	-0.2	7.7	1.2	82.5*	61.8*	34.7	22.8*
Clc1ccc(Cn2ncc3c(NCc4ccccc4)ncnc32)cc1	53.3*	-18.6	3.2	5.9	4.9	51.0*	37.6*	48.5	30.0*
O=C(O)c1ccc(NC(=S)NC(=O)c2ccc3ccccc3c2)cc1	47.1*	-3.6	4.1	12.1	4.6	39.6*	31.9*	25.8	26.2*

Compound activity: PubChem, The Scripps Research Institute Molecular Screening Center
